4 compounds from publication PMC3947748 (Journal of biomolecular screening, 2010) can be followed below.

In experiment [1] the target is T1, Nek2 (Homo sapiens, UniProt P51955).
T1 sequence (P51955 1-445): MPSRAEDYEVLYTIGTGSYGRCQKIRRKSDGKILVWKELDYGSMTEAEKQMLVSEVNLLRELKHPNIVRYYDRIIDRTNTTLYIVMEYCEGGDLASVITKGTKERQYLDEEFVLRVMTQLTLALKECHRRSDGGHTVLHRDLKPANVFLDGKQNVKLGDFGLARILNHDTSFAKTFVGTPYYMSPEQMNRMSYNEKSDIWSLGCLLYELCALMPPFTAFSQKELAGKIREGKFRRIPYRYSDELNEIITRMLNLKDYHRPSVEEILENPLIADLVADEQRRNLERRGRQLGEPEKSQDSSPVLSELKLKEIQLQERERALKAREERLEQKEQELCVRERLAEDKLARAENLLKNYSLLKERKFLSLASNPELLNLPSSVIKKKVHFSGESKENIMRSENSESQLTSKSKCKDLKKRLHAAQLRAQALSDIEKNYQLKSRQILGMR
Briefly: FlashPlate radiometric proximity assay of Nek2 kinase activity. The experiment is classed as biochemical.

For experiment [2], the target named is T1, Nek2. Briefly: Filter assay of Nek2 kinase activity. The experiment is classed as biochemical.
A further experiment deals with U2OS:GFP-Nek2A cells. Briefly: Manual immunofluorescence assay of Nek2A-induced centrosome splitting. The experiment is classed as cell-based, human. The settings on record: doxycycline-induced cells; 0.5, 5 and 50 μM; 24 hours; γ-tubulin stain. Put shortly: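 Tetracycline-inducible stable U2OS:GFP-Nek2A cells were induced with doxycycline together with test compound (0.5, 5, 50 μM) or DMSO (2%) for 24 h. Cells were fixed and stained for γ-tubulin and DNA for indirect immunofluorescence. The percentage of interphase cells with centrosomes more than 2 μm apart was scored. Three repeat experiments, standard deviations; Student's t-test versus DMSO.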

Another experiment deals with Nek6 (Homo sapiens, UniProt Q9HC98). Description: Kinase specificity assay. The experiment is classed as biochemical.
Nek6, sequence (Q9HC98 whole entry, species assumed): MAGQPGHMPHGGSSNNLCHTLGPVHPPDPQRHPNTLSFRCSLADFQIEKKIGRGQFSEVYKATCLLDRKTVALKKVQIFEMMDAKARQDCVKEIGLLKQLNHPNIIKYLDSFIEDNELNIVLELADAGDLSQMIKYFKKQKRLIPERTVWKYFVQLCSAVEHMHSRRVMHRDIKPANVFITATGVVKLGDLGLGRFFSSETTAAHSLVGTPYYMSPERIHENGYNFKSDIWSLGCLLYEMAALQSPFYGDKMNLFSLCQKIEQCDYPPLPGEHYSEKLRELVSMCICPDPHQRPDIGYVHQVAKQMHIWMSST
Another experiment has as its target Nek7 (Homo sapiens, UniProt Q8TDX7). Description: Kinase specificity assay. The experiment is classed as biochemical.
The next experiment addresses T2, Aurora A (Homo sapiens, UniProt O14965).
T2 sequence (O14965 1-403): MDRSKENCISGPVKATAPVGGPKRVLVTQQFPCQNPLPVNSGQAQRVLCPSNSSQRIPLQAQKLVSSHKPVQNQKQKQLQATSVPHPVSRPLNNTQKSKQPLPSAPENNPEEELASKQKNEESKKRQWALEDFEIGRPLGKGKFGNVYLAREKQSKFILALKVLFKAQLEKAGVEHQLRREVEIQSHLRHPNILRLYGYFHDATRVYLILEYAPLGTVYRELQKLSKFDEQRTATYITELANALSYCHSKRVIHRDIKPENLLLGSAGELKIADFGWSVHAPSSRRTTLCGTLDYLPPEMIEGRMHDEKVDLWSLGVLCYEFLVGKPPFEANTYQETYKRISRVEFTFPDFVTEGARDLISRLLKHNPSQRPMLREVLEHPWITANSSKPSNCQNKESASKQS
Description: Kinase specificity assay. The experiment is classed as biochemical.

The next experiment has as its target Cdk1/Cyclin B (Homo sapiens, UniProt P06493). Briefly: Kinase specificity assay. The experiment is classed as biochemical.
Another experiment deals with U2OS cells. Briefly: Growth inhibition assay. The settings on record: Homo sapiens, 72 h, read-out: Growth inhibition GI50, U2OS. The experiment is classed as cell-based. Put shortly:
(§1)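 Cells cultured as previously described, seeded at […], then given test compound in DMSO over a concentration range, or DMSO alone (1-2% final), after 24 h. Incubation 72 h.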

A further experiment relates to HeLa cells. Description: Growth inhibition assay. The experiment is classed as cell-based. The settings on record: Homo sapiens, 72 h, read-out: Growth inhibition GI50, HeLa. An outline of the steps: as §1

Where two headings read alike, the source gives them in different places.

Cdk1/Cyclin B, sequence (P14635 whole entry): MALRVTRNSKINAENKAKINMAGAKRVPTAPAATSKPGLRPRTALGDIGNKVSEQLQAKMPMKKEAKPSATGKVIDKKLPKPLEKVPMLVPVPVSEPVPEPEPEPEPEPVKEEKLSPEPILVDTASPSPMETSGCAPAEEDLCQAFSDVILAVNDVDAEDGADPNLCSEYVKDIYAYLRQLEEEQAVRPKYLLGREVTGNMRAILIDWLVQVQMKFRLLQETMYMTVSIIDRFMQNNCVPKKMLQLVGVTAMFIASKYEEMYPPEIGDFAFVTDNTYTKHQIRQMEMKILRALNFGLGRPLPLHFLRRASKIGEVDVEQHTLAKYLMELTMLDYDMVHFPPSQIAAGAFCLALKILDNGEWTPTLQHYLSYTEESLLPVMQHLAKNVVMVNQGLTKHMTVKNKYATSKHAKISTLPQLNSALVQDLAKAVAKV
Cdk1/Cyclin B, sequence (P06493 whole entry): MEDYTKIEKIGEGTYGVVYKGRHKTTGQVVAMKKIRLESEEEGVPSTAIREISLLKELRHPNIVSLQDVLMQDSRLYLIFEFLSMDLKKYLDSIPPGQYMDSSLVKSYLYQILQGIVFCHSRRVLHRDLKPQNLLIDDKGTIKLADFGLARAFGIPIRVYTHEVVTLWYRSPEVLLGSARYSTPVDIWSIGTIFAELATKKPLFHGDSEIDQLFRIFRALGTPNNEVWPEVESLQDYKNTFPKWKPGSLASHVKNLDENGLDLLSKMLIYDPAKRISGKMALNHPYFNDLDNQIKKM
Nek7, sequence (Q8TDX7 whole entry, species assumed): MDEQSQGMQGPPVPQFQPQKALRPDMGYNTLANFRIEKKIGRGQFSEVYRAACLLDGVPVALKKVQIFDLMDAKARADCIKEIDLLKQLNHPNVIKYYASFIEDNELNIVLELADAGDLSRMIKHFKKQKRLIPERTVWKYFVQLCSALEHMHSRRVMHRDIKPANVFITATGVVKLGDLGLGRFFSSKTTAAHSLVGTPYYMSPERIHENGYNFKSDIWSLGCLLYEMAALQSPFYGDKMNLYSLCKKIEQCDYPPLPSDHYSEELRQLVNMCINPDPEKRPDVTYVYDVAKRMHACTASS

As to `O=c1cc(N2CCOCC2)oc2c(-c3ccccc3)cccc12` [LY294002], the “Nek2 inhibition, FlashPlate (result in words)” value at Nek2 [1] was “inactive”. Moreover, the “Nek2 inhibition, filter assay (result in words)” value at Nek2 [2] was “inactive”.

Take `Oc1ccc(Nc2nc(OCC3CCCCC3)c3[nH]cnc3n2)cc1` [NU6120, 6-cyclohexylmethoxy-2-(4′-hydroxyanilino)purine]: in the experiment on U2OS:GFP-Nek2A cells, the “Effect on Nek2A-induced centrosome splitting (manual scoring, split >2 μm)” value was “had no effect on splitting”.

In the case of `CN[C@@H]1C[C@H]2O[C@@](C)([C@@H]1OC)n1c3ccccc3c3c4c(c5c6ccccc6n2c5c31)C(=O)NC4` [Staurosporine, staurosporine], the “Hill slope of Nek2 inhibition” value at Nek2 [1] (data not shown) is approximately 1.0. For the same compound, the inhibition (as a rule, how much of the control response was suppressed) at 25 µM at Nek2 [1] (read-out: Inhibition of Nek2 activity at 25 μM, entire screen) turned out to be 59 ± 18%; at Nek2 [1] (read-out: Inhibition of Nek2 activity at 25 μM, typical batch), 61.2 ± 2.4%.

On to `COC[C@H]1OC(=O)c2coc3c2[C@@]1(C)C1=C(C3=O)[C@@H]2CCC(=O)[C@@]2(C)C[C@H]1OC(C)=O` [Wortmannin], for which the IC50 against Nek6, against Nek7, against Aurora A and at Cdk1/Cyclin B was more than 400 µM throughout. Moreover, the figures for the GI50 with U2OS cells and in the experiment with HeLa cells were 23.7 µM and 15 µM, respectively.
